Consider 167 variants from the RNAGym collection of RNA variant scans (doi:10.1126/science.aae0568).

Variants at the floor of the assay were thinned out.

B1: tRNA (parent)
chain: GUUCCGUUGGCGUAAUGGUAACGCGUCUCCCUCCUAAGGAGAAGACUGCGGGUUCGAGUCCCGUACGGAACG

The series covers variants of B1. Kind of series: yeast fitness relative to wild type (ratio to wild type); higher = fitter; tRNA-Arg(CCU), competitive growth, 37 C, YPD. The procedure, abridged:
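Start and end populations of a pooled competition were compared by 100-nucleotide paired-end sequencing of gene amplicons. The Saccharomyces cerevisiae strains carried tRNA-Arg(CCU) gene variants at the native genomic locus, synthesised with a 3% per-site mutation rate at 69 sites, and competed in YPD at 37°C for 24 hours in six parallel replicates. Darwinian fitness relative to wild type was based on the change in genotype frequencies. Genotypes required ≥ 100 starting reads, and estimates < 0.5 were set to 0.5.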
As for U2G A42G, the yeast fitness was determined as 0.866.

U2G A40G: the yeast fitness is 0.803.

As to U2G A40C, the yeast fitness was found to be 0.698.

With U2G A40U, the yeast fitness was 0.813.

For U2G C33U A42C, the yeast fitness was determined as 0.681.

In the case of U2G C22U A57U, the yeast fitness is at most 0.5.

For U2G G12C A20U C33U A37U A57U, the yeast fitness is at most 0.5.

As for U2C U54C C62U, the yeast fitness came out at 0.571.

Take U2G C22G C27G C30A U32G C55G: the yeast fitness is at most 0.5.

With U2G A45C G48A, the yeast fitness is 0.622.

For the variant U2G A21C A45G, the yeast fitness was found to be 0.54.

In the case of U2G C46A G58C C62U, the yeast fitness was at most 0.5.

On to U2G C34U A40G C46A, for which the yeast fitness is at most 0.5.

Turning to U2G G44A G51C A65U, the yeast fitness was at most 0.5.

As for U2G C27U A36G, the yeast fitness came to 0.552.

Consider U2G C11A C24A U26A G44C A70G, for which the yeast fitness is at most 0.5.

On to U2G C5A A43U, for which the yeast fitness was 0.68.

As to U2G G9C G12A A42C C46A, the yeast fitness amounted to 0.577.

As to U2G C4U U8C, the yeast fitness was 0.732.

Consider U2G C4U A65G, for which the yeast fitness was determined as 0.729.

As for U2G G44A G51C, the yeast fitness was at most 0.5.

As to U2G A20G, the yeast fitness was 0.901.

With U2G C30G G39C, the yeast fitness was determined as 0.551.

Consider U2G G6A G56C, for which the yeast fitness was at most 0.5.

Regarding U2G C4U A42G, the yeast fitness turned out to be 0.755.

Take U2G C33G G39C A65C: the yeast fitness is at most 0.5.

Take U2G C31A: the yeast fitness came out at 0.788.

For the variant U2G C31U, the yeast fitness was determined as 1.03.

As for U2G C31G, the yeast fitness came out at 1.02.

For U2G A15C A43G, the yeast fitness is at most 0.5.

With U2G A36G A40U A43U, the yeast fitness is at most 0.5.

Consider U2G C11U C27G G52C, for which the yeast fitness was at most 0.5.

Consider U2G C31U A37C, for which the yeast fitness is 0.56.

As for U2G G6A A70G, the yeast fitness worked out at 0.776.

As to U2G G23C G58A, the yeast fitness is at most 0.5.

Consider U2G A14G C22U C24G A69C, for which the yeast fitness is at most 0.5.

As for U2G C24G C31U G67C, the yeast fitness was at most 0.5.

With U2G C46G C49U, the yeast fitness stood at 0.669.

Regarding U2G C27U G41A A42U C46G, the yeast fitness is at most 0.5.

Consider U2G C62G A70U, for which the yeast fitness was found to be 0.822.

Consider U2G C5A A36U, for which the yeast fitness was at most 0.5.

Regarding U2G G9C A36U A45C, the yeast fitness was at most 0.5.

For the variant U2G G39A G51A, the yeast fitness is at most 0.5.

On to U2G C11G A20G C24U U26C C31G, for which the yeast fitness is at most 0.5.

As for U2G A36U G67A G68C, the yeast fitness is at most 0.5.

U2G C24U G67C: the yeast fitness came to 0.681.

Turning to U2G C4A C22U U28G A42U, the yeast fitness was at most 0.5.

On to U2G G6A C22U C27U A36U C60G, for which the yeast fitness is at most 0.5.

Regarding U2G A36U G58A, the yeast fitness was at most 0.5.

Consider U2G G9C G12A A42C C46A U64C, for which the yeast fitness is at most 0.5.

Turning to U2G G25U A65U, the yeast fitness was found to be 0.532.

Turning to U2G C5A U19A C30G A43C, the yeast fitness is at most 0.5.

Regarding U2G C31U U53A, the yeast fitness was at most 0.5.

In the case of U2G G10C A69C, the yeast fitness is at most 0.5.

For the variant U2G C31U U47G, the yeast fitness is at most 0.5.

Turning to U2G C24G A36G A42C C61U C62G, the yeast fitness is at most 0.5.

Consider U2G C33U A36U A43C, for which the yeast fitness was found to be 0.688.

As for U2G C31A A69C, the yeast fitness was determined as 0.557.

Take U2G C29G G50C A57U: the yeast fitness is at most 0.5.

For the variant U2G G10A G50A, the yeast fitness is at most 0.5.

In the case of U2G A37C G51A, the yeast fitness was at most 0.5.

Consider U2G C4G C31A A37C, for which the yeast fitness is at most 0.5.

For the variant U2G A15C C49U, the yeast fitness was determined as 0.563.

Turning to U2G A21G A69C, the yeast fitness came out at 0.501.

With U2G A14C A57U A69U, the yeast fitness is at most 0.5.

As for U2G G58A, the yeast fitness turned out to be 1.16.

As for U2G G58C, the yeast fitness was 0.755.

For the variant U2G G48C G52C C62G, the yeast fitness was found to be 0.541.

Turning to U2G G51A, the yeast fitness worked out at 0.805.

As for U2G G38A A69C, the yeast fitness was found to be 0.531.

With U2G C61U, the yeast fitness is 0.88.

Regarding U2G A20G C22A A40C C46G G48A C49U, the yeast fitness was at most 0.5.

For the variant U2G G41C, the yeast fitness was determined as 0.818.

Take U2G C30A U35G: the yeast fitness is 0.66.

U2G A15G G17A C29G A40U C61U C66U: the yeast fitness was at most 0.5.

With U2G A15C G50A, the yeast fitness is at most 0.5.

On to U2G G48A G58C, for which the yeast fitness came out at 0.895.

Take U2G C4U U13A G41A A45C C49A U54G C55G: the yeast fitness is at most 0.5.

Regarding U2G C27U G68U, the yeast fitness came to 0.589.

In the case of U2G C4A U16C C61G G68C, the yeast fitness was at most 0.5.

Consider U2G G9A G41A, for which the yeast fitness was at most 0.5.

Regarding U2G C34U A57C, the yeast fitness is at most 0.5.

For the variant U2G C34U A57G, the yeast fitness was at most 0.5.

On to U2G C29G C31A G67A, for which the yeast fitness was at most 0.5.

With U2G C4G C31A A37C A57G G67C A69U, the yeast fitness is at most 0.5.

On to U2G C49G G50C, for which the yeast fitness was 0.536.

As for U2G G9C A14C A36U C46A C62G, the yeast fitness was at most 0.5.

Regarding U2G A45G A65C, the yeast fitness was at most 0.5.

As for U2G C24U C55G A70U, the yeast fitness is at most 0.5.

As to U2G A43U U47C, the yeast fitness came out at 0.731.

As to U2G G39A G68U, the yeast fitness was at most 0.5.

On to U2G A45U C49U C61G, for which the yeast fitness was at most 0.5.

In the case of U2G A14C A42C C49U A65G A70U, the yeast fitness worked out at 0.533.

Consider U2G A15G G17A G52C A65G, for which the yeast fitness is 0.558.

Regarding U2G G48A C60G, the yeast fitness turned out to be 0.541.

Turning to U2G C34G G39C G41C G67C A70C, the yeast fitness was at most 0.5.

For the variant U2G C55U C61G A65G G68A, the yeast fitness is at most 0.5.

For the variant U2G C49U G52A G68C, the yeast fitness was at most 0.5.

On to U2G G6A A15U C62G, for which the yeast fitness is at most 0.5.

With U2G A37C, the yeast fitness was determined as 0.585.

U2C U54C: the yeast fitness came to 0.873.

U2C U54G: the yeast fitness stood at 0.657.

As for U2G A42U U64C, the yeast fitness was at most 0.5.

Consider U2G A42U U64G, for which the yeast fitness is at most 0.5.

On to U2G C4U G6C C22G G25C U32A G52A U59C C61A C62U, for which the yeast fitness was at most 0.5.

U2G C30A C46G: the yeast fitness turned out to be 0.666.

For the variant U2G G9A U59A, the yeast fitness is at most 0.5.

With U2G C22U C24G C66U A70G, the yeast fitness was at most 0.5.

In the case of U2G A14C C27U U35A A57G C66U, the yeast fitness is at most 0.5.

In the case of U2G C27G C33U G56A, the yeast fitness was at most 0.5.

For the variant U2G C11U, the yeast fitness was 0.824.

As for U2G G6A C27U A36U C61U C62G, the yeast fitness was at most 0.5.

Take U2G G18C C29G C30A C34G G48C: the yeast fitness was determined as 0.604.

Turning to U2G C5A C55G A65C, the yeast fitness is at most 0.5.

U2G C31U G50A C61G C66U A69U: the yeast fitness was at most 0.5.

As for U2G C4A U8C U16C C61G, the yeast fitness was at most 0.5.

For U2G C4U, the yeast fitness was 0.971.

On to U2G C30U A40C G63C U64C, for which the yeast fitness was at most 0.5.

Turning to U2G C60G A69U, the yeast fitness is at most 0.5.

U2G C4U U7G C11G A15C G18A U28C C55U: the yeast fitness was at most 0.5.

As for U2G A20G C22A A40C C46G G48A C49U G63A, the yeast fitness is at most 0.5.

For U2G C29U C55U, the yeast fitness worked out at 0.527.

Take U2G A15U U35G U53G: the yeast fitness is at most 0.5.

As to U2G G67A, the yeast fitness turned out to be 0.901.

Turning to U2G G6C U54A, the yeast fitness is at most 0.5.

U2G A40U C55U: the yeast fitness was at most 0.5.

On to U2G A42G C55U, for which the yeast fitness was at most 0.5.

For the variant U2G C22U C62U, the yeast fitness is 0.616.

On to U2C U59C, for which the yeast fitness worked out at 0.996.

Take U2G C22U C24G A37U: the yeast fitness is at most 0.5.

In the case of U2G G12U, the yeast fitness was found to be 1.15.

Regarding U2G C55U, the yeast fitness amounted to 0.667.

With U2G A21G A65G, the yeast fitness came to 0.663.

Take U2G C29U C49G C55G G63C: the yeast fitness is at most 0.5.

For U2G A37C C49G C62A, the yeast fitness is at most 0.5.

Turning to U2G A15C A37G A43U, the yeast fitness was at most 0.5.

With U2G C4U C22U C27U A37C, the yeast fitness is at most 0.5.

Take U2G A14C C33A C46G: the yeast fitness is at most 0.5.

In the case of U2G A14G A15U G25C C49U, the yeast fitness is at most 0.5.

U2G C31U G48C: the yeast fitness stood at 0.6.

For U2G G18A A21G G25A G51C, the yeast fitness was at most 0.5.

With U2G G58A C60A C66G, the yeast fitness came out at 0.562.

Regarding U2G C24U, the yeast fitness was determined as 0.786.

In the case of U2G A21U, the yeast fitness was 0.729.

Regarding U2G A21G, the yeast fitness was determined as 0.917.

Consider U2G C4A A37U C62G, for which the yeast fitness was at most 0.5.

Take U2G C31G C33G A40U G52A C60G C62U: the yeast fitness was found to be 0.515.

Turning to U2G A70C, the yeast fitness turned out to be 0.836.

As for U2G G18A A40C G68C, the yeast fitness was at most 0.5.

As for U2G A15C C24U, the yeast fitness turned out to be 0.591.

Take U2G A15U C62G: the yeast fitness was at most 0.5.

For U2G C22U C24G A69U, the yeast fitness stood at 0.501.

Take U2G G63C: the yeast fitness worked out at 0.694.

As to U2G A36G A40U A43U C66A, the yeast fitness is at most 0.5.

With U2G C11A A14C C34A, the yeast fitness was at most 0.5.

Take U2G C46G A65U: the yeast fitness turned out to be 0.623.

As for U2G C11G C30G, the yeast fitness was 0.614.

U2G C33U G52A: the yeast fitness is at most 0.5.

Consider U2G G10C A43C, for which the yeast fitness is at most 0.5.

For U2G C11G G12A A20U C31G G68C, the yeast fitness is at most 0.5.

In the case of U2G C5A U19A C30G A43C A69C, the yeast fitness was 0.537.

Regarding U2G G6A A57G, the yeast fitness came to 0.527.

On to U2G C30U, for which the yeast fitness stood at 0.843.

Consider U2G C30A, for which the yeast fitness turned out to be 0.709.

In the case of U2G G9C G12A A20G A42C C46G C49U A69C, the yeast fitness was at most 0.5.

In the case of U2G G6C C11U C27U G63C, the yeast fitness was at most 0.5.

U2G A14G: the yeast fitness amounted to 0.713.
